Assay: Toxicity liver stage against HepG2, at 10uM
Type: cell-based
Set-up: test concentration 10 uM, cell line HepG2-A16-CD81EGFP
Details: human, HepG2-A16-CD81EGFP cells; read-out: INHIBITION
How it was run: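 Uninfected HepG2-A16-CD81EGFP cells, 3 × 10^3 per well, 1536-well, plated on prespotted compound at 10 μM final, parasite-free screening media added to match infected plates; puromycin 10 μM positive, DMSO 0.5% negative; run in parallel with 48 h PbLuc assay at 37 °C, 5% CO2; viability by CellTiter-Glo luminescence, normalized to controls.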

| SMILES | cytotoxicity at 10 µM [%] |
| --- | --- |
| CC(=O)N[C@H](C)c1c(-c2ccc(Cl)cc2)noc1C(=O)O | 3.29 |
| NC(=O)CN1C(=O)CO[C@H]2CN(Cc3ccc(C(F)(F)F)cc3)C[C@H]21 | 0.523 |
| O=C(Nc1ccccc1)[C@H]1CN2CCC1C[C@@H]2Cn1cc(CO)nn1 (stereo partly drawn) | -2.42 |
| CC(=O)N1N=C(c2ccccc2)OC1C(=O)NCCOc1ccccc1 (stereo not drawn) | -2.86 |
| CNC(=O)c1cc(-c2ccccc2OC)[nH]n1 | -2.77 |
| CCOC(=O)[C@@H]1[C@@H](O)C(=O)N(C)C12CCN(C(=O)OC)CC2 | 1.97 |
| Cn1c(-c2cccs2)nn(CCNS(=O)(=O)c2ccccc2Cl)c1=O | -9.48 |
| Cc1cccc(OC2CCN(C(=O)Cn3ccc4ccccc43)CC2)n1 | 1.53 |
| Cc1nsc(C(=O)NCCc2cccs2)n1 | -2.67 |
| O=S(=O)(Nc1cnn(C2CCOCC2)c1)c1ccc(Br)cc1 | 5.05 |
| CCN(C)C1COC2(CCN(C(=O)c3ccc4[nH]ccc4c3)CC2)C1 (stereo not drawn) | -5.96 |
| CCN1C(=O)C(c2ccccc2)CC12CCN(c1ncccn1)CC2 (stereo not drawn) | 1.11 |
| COCCC(=O)N1Cc2[nH]nc(COc3cccnc3)c2C1 | -2.97 |
| Cc1cncc(C(=O)NCC2COCc3c(C)nnn3C2)c1 (stereo not drawn) | -2.03 |
| CC(C)(C)n1ncc2c1NC(=O)CC2c1ccc(C(=O)O)cc1 (stereo not drawn) | 2.08 |
| COc1cccc(S(=O)(=O)NC2CNC(=O)C2)c1 (stereo not drawn) | -21.7 |
| COc1ccc(C)cc1S(=O)(=O)NCCC(O)c1ccccc1 (stereo not drawn) | 0.197 |
| O=C(Cc1ccccc1F)N1CCC[C@@H]1Cn1c(=O)oc2ccccc21 | 2.69 |
| O=S(=O)(c1ccccc1)N1CCOC(Cn2ccnc2)C1 (stereo not drawn) | 7.77 |
| COc1ccc2c(c1)NC(C1CCN(C(=O)C(C)C)CC1)NS2(=O)=O (stereo not drawn) | -4.66 |
| NCc1cccc(-c2cccnc2C(=O)NCCCN2CCOCC2)c1 | -8.77 |
| Cc1csc(C(Cc2ccsc2)NC(=O)C2CCN(S(C)(=O)=O)CC2)n1 (stereo not drawn) | -18 |
| CN(C)CCOc1cc(NC(=O)COCC(F)(F)F)ccn1 | -2.29 |

| SMILES | cytotoxicity at 10 µM [%] |
| --- | --- |
| CCC(C)C(=O)NCc1ccn(-c2ccc(F)cc2)n1 (stereo not drawn) | -2.42 |
| CCC(=O)N(C)Cc1cccc(OC(C)C)c1 | 12.8 |
| CCN(CC1CCOC1)S(=O)(=O)Cc1ccccc1Cl (stereo not drawn) | -0.768 |
| COc1ccc(Cl)cc1NCC(=O)N(Cc1ccccn1)C1CC1 | 8.13 |
| Cc1noc(C(C)N2CCN(CCc3ccncc3)CC2)n1 (stereo not drawn) | 2.67 |
| Cc1noc(C)c1C(C)NC(=O)N1CCCN(C(=O)c2ccsc2)CC1 (stereo not drawn) | -0.77 |
| CC(C)CC(=O)N1CCC2(CC1)OCCO2 | 4.37 |
| O=C(Cc1cccnc1)NCCSc1ccccc1F | -6.45 |
| Cc1nc2ccccc2nc1CN1CCc2c(nc(C3CC3)n2C)C1 | 7.97 |
| CC(C)CNC(=O)COc1cccc[n+]1[O-] | -8.35 |
| CCN(CCO)C(=O)Nc1ccc(OCCOC)nc1 | -5.71 |
| COc1ccccc1CNC(Cn1cncn1)c1ccccc1 (stereo not drawn) | -6.1 |
| Cc1ccoc1C(=O)N1CCOC2(CCCC2)C1 | -4.55 |
| N#Cc1cn(CCCN2CCc3ccccc32)c(=O)[nH]c1=O | 6.48 |
| c1ccc(C(c2ccccc2)N2CCN(CCn3cncn3)CC2)cc1 | -7.72 |
| Cc1cnn(C2CN(CC(=O)NCC3(c4ccccc4)CCC3)C2)c1 | -4.2 |
| CCOC(=O)C1CCN(Cc2c(O)ccc3oc4c(c23)CCCC4)CC1 | -1.2 |
| NC(=O)CCCNC(=O)Cc1cccc(I)c1 | -3.71 |
| Cc1nn(C)c(N(C)C)c1CNC(C)c1cccnc1 (stereo not drawn) | -2.8 |
| C1CC(c2noc(C3CC3)n2)CN(CCOCC2CC2)C1 (stereo not drawn) | -8.91 |
| Cc1nc(C(=O)NCc2ccc(N3CCNC(=O)C3)c(F)c2)cs1 | -0.0162 |
| OCC1(NCc2cnc(-c3ccsc3)s2)CCOCC1 | -3.1 |
| Cc1ccc(OCCC(=O)N(C)CCC#N)cc1C | 6.5 |

| SMILES | cytotoxicity at 10 µM [%] |
| --- | --- |
| COCc1csc(NC(=O)NCc2ccc(C)s2)n1 | 2.44 |
| Cc1nnc(NC(=O)CN2CCCC2c2noc(C3CC3)n2)s1 (stereo not drawn) | 5.22 |
| CN(C)C(=O)C(C)(C)c1ccc2c(c1)OCCO2 | -1.52 |
| O=C(c1cc[nH]c(=O)c1)N1CCn2c(nnc2-c2ccccc2)C1 | -4.71 |
| O=C(Nc1ccccc1-c1cccs1)N1CCOCC1 | -5.01 |
| Cc1nc(CN2CCCN(C(=O)c3ccn(C)c(=O)c3)CC2)cs1 | -12.7 |
| Cn1cc(CNC(=O)C2CCCN(Cc3cccc(F)c3)C2)cn1 (stereo not drawn) | 3.44 |
| CCOc1ccc(S(=O)(=O)C(C)C(=O)Nc2cc(C)no2)cc1 (stereo not drawn) | 5.07 |
| O=C(CCc1nc(C2CC2)no1)c1ccccc1 | -6.43 |
| N#Cc1ccc(CN2CCNC(=O)C2c2cccs2)cc1 (stereo not drawn) | -2.89 |
| CC(=O)N1CCN(C(C)c2ccc(Br)cc2)CC1 (stereo not drawn) | -5.63 |
| CC(Cn1cccn1)NC(=O)NCCCN1CCc2ccccc2C1 (stereo not drawn) | -3.08 |
| COc1ccc(CNCCn2c(C)nc3ccccc32)cc1O | -3.51 |
| CC(C)CNC(=O)CCN1C(=O)CCc2cc(F)ccc21 | 8.17 |
| CCCc1noc(CCC(=O)NC(C)c2nnc3n2CCCCC3)n1 (stereo not drawn) | 4.05 |
| Cc1ccn(-c2ccccc2NCc2cccnc2C)n1 | 1.34 |
| Cc1nc(CC(=O)N2CCCN(c3ccc(C#N)cc3)CC2)cs1 | 2.37 |
| Cc1cnn(C2CCCN(C(=O)c3cc(C)sc3C)C2)c1 (stereo not drawn) | -1.4 |
| O=C(C1CCC1)N1CCCC1c1nnc2n1CCCCC2 (stereo not drawn) | 1.26 |
| O=C(CCn1ccccc1=O)N1CCCC(COc2ccc(F)cc2)C1 (stereo not drawn) | -4.19 |
| CCC[C@H]1CN(c2cncc(C(=O)N3CCCCC3)n2)C[C@@H]1N(C)C | -11.2 |
| O=C1CCC(C(=O)N2CCOC(Cc3ccc(F)cc3)C2)=NN1 (stereo not drawn) | -6.26 |
| CC(=O)NCC(=O)N1CCCC2(CCC(=O)N(CCc3c[nH]cn3)C2)C1 (stereo not drawn) | 2.77 |

| SMILES | cytotoxicity at 10 µM [%] |
| --- | --- |
| CN1C(=O)CC(C(=O)O)C12CCN(c1ccc3c(n1)CCCC3)CC2 (stereo not drawn) | 2.78 |
| CCCN(Cc1nc(-c2ccc(F)c(OC)c2)oc1C)CC1CCCO1 (stereo not drawn) | -1.03 |
| COCCN(CC1CCCN(C2Cc3ccccc3C2)C1)C(=O)COC (stereo not drawn) | -5.98 |
| O=C1NC(C(=O)NCc2cccnc2Oc2ccccc2F)CO1 (stereo not drawn) | 8.99 |
| CCC1CN(Cc2nnc(C(C)C)o2)CCC(=O)N1Cc1ccccc1 (stereo not drawn) | 3.33 |
| O=C(c1ccccn1)N1CCc2c(nc(-c3ccncc3)[nH]c2=O)C1 | 2.99 |
| COCCC(=O)N1CCCC2(CCC(=O)N(CCc3c[nH]cn3)C2)C1 (stereo not drawn) | -3.76 |
| CCCN1CC2(CCN(c3cc(C4CC4)ncn3)CC2)CC1C(=O)O (stereo not drawn) | -9.88 |
| Cc1ccccc1CN1CCNC(=O)C1CC(=O)NCC1CCCCC1 (stereo not drawn) | -8.77 |
| CCn1cc(CNC2CCN(c3cccc(C)c3C)CC2)cn1 | -9.99 |
| COc1cccc(C2CCCN2C(=O)CC2=CSC3=NCCCN23)c1 (stereo not drawn) | -0.277 |
| Cc1ccc(O)c(-c2cc(NCCO)nc3[nH]ccc23)c1 | 14.1 |
| COc1cccc(CCn2ccnc2-c2cn(C3CCNCC3)nn2)c1 | -7.23 |
| COCc1ccc(C(=O)N2CCC(Oc3ccccc3)(C(=O)O)CC2)o1 | 0.871 |
| CCc1cnc(C)nc1NC(CC)c1ncnn1CC (stereo not drawn) | -10.2 |
| COc1cc(CN2CCCC23CCN(c2ccccn2)CC3)ccc1F | -11.5 |
| Cn1ncc2c(NCCC34CCCN3CCC4)nc(C3CCCC3)nc21 | -12.9 |
| O=C(Nc1cc(F)ccc1OCC1CCCO1)NC1CC1 (stereo not drawn) | 0.043 |
| COc1ccc(C(=O)N2CCCC2c2cnn(C)c2)cn1 (stereo not drawn) | -3.63 |
| O=C(CS(=O)(=O)Cc1cc(Cl)c2c(c1)OCO2)N1CCCCCC1 | -2.8 |
| Cc1nn(C)c(Cl)c1C1CCCN1Cc1nc(-c2ccco2)no1 (stereo not drawn) | -11.8 |
| Cc1ccc(C(O)CNC(=O)Nc2cc(C)nn2C)cc1 (stereo not drawn) | -13.3 |
| COc1ccc(CNC(=O)CCSCc2csc(C)n2)cn1 | -21.4 |

| SMILES | cytotoxicity at 10 µM [%] |
| --- | --- |
| OC(CN1CCC(c2ccn[nH]2)CC1)c1ccc(F)cc1 (stereo not drawn) | -28.9 |
| Cc1nc(CN2CCC(c3ccnn3CCO)CC2)oc1C | -15.9 |
| CC(O)CN1CCN(C(=O)c2ccn(-c3ccccc3Cl)n2)CC1 (stereo not drawn) | -11.6 |
| c1ncn(CC2CCCN(Cc3csc(-c4ccsc4)n3)C2)n1 (stereo not drawn) | -9.86 |
| Cc1noc(C)c1CN1CCCC(c2noc(C3CC3)n2)C1 (stereo not drawn) | -12.8 |
| CC(NC(=O)CCCOc1ccc(F)cc1)c1nnc2n1CCC2 (stereo not drawn) | -16.1 |
| Cc1noc(C(C)C)c1C(=O)NCCCN1CCC(C)CC1 | -15.9 |
| Cc1cnn(CC2CCCN2CC(=O)Nc2nccs2)c1 (stereo not drawn) | -4.34 |
| Cc1ccc(S(C)(=O)=O)cc1C(=O)N1CCCC(n2cncn2)C1 (stereo not drawn) | -8.21 |
| Cc1ccc(CN(CCCN2CCOCC2)Cc2cnc(C)n2C)o1 | -24 |
| CCN1CCC2(CCN(c3ncccn3)CC2)C1=O | 1.26 |
| O=C(O)c1cc2c(nc1N1CCOCC1)CCN(C1CCOC1)CC2 (stereo not drawn) | 6.68 |
| COc1ncccc1CN1CCc2[nH]nc(C(=O)N3CCCC3C)c2C1 (stereo not drawn) | -4.4 |
| CN(C)c1ncnc2c1CCN(Cc1nccs1)CC2 | 6.1 |
| CCN(C)c1ncnc2c1CCN(C(=O)COC)CC2 | 1.75 |
| O=C(c1ccc(F)cc1)N1CC[C@H]2[C@H]1CCN2CC1CC1 | -1.92 |
| O=C(C1CC1)N1CC2(CCNCC2)c2cc(F)ccc21 | 0.317 |
| COCC(=O)N1CCCC2(CCN(CCN3CCCC3)CC2)C1 | 4.71 |
| CC(C)N1CCC2(CC1)CC(NS(C)(=O)=O)c1ccccc1O2 (stereo not drawn) | 7.16 |
| CC(=O)N1CCC2(CCN(Cc3cccc(F)c3)CC2)CC1 | -5.46 |
| Cc1ccc(N2CCO[C@H]3CN(Cc4cccnc4)C[C@H]32)nn1 | -81.3 |
